The target of experiment [1] is T1, Hv1 WT (Homo sapiens, UniProt Q96D96).
T1 sequence (Q96D96 1-273): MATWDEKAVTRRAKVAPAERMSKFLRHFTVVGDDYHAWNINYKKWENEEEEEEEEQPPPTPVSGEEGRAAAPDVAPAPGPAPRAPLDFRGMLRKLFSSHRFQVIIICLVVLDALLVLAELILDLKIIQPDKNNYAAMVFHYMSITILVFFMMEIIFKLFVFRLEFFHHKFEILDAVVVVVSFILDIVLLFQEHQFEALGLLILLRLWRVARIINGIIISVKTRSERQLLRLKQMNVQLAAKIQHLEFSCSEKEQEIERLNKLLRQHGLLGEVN
Type of experiment: cell-based. The conditions noted are these: for inhibition kinetics: fast and slow components: RDT = 0.2. In a few lines: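 WT channel in inside-out oocyte patches, symmetric pH 6.0, 22 ± 1°C. Holding −40 mV, depolarization to +120 mV; relative depolarization time td/(tr + td) of 0.1, 0.2, 0.3 or 0.5. 50 µM perfused into bath, then washed out. End-pulse current normalized. Decay fitted double-exponentially (τfast, τslow, weights, c∞); recovery fitted single-exponentially. n = 7, 7, 5, 8 per RDT; SEM.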

Experiment [2] deals with T1, Hv1 WT. The conditions noted are these: 200 µM; ref Hong et al. (2013); cited from earlier work.
Experiment [3] has as its target T1, Hv1 WT. The experiment in a line: Inside-out patch, pulsed application of inhibitor to the closed channel. Particulars: 100 µM pulses, membrane held at 0 mV or −80 mV. Type of experiment: cell-based. In short, it runs like this: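 WT channel, inside-out oocyte patches, pH 6.0. Test compound (100 µM) applied in 3 s pulses while the membrane was held closed at −40 mV, or at 0 mV or −80 mV. Current read after each pulse with a step to +120 mV. Control pulses of a reference Hv1 inhibitor given first to confirm complete washout between depolarizations.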

In the next experiment the test system is Hv1. The conditions noted are these: full set of concentration points; ref Zhao et al., 2021; cited from earlier work.

As for `Cc1[nH]c(N)nc1CCC(=O)c1ccccc1` [HIFNF, 3-(2-amino-5-methyl-1H-imidazol-4-yl)-1-phenyl-propan-1-one], on Hv1 WT [1] (50 μM), the “inhibition kinetics: fast and slow components” value (“inhibition kinetics” below) is “with fast and slow components”.

On to `Cc1[nH]c(N)nc1CCC(O)c1cc(F)cc(F)c1` (stereo not shown) [HIFOH, 3-(2-amino-5-methyl-1H-imidazol-4-yl)-1-(3,5-difluorophenyl)propan-1-ol], for which, on Hv1 WT [1] (50 μM), the “inhibition kinetics” value was “did not have a significant slow component”.

Consider `Cc1[nH]c(N)nc1CNC(=O)c1cc(F)cc(F)c1` [HIFNH, N-[(2-amino-5-methyl-1H-imidazol-4-yl)methyl]-3,5-difluorobenzamide], for which the “inhibition kinetics” value against Hv1 WT [1] (50 μM) was “with fast and slow components”.

Consider `N=C(N)Nc1nc2ccccc2[nH]1` [2GBI, 2-guanidinobenzimidazole, reference compound], for which the G-V shift result at Hv1 WT [2] was “lack of G-V shift”. The “return of current to original level upon washout” value on Hv1 WT [1] (after 50 μM, washout) is listed as “a few seconds”. Besides, the inhibition at 50 µM at Hv1 WT [1] (read-out: stable inhibited current level (of the original current)) is around 50%. Moreover, the “inhibition when transiently perfused on closed channel” value on Hv1 WT [3] is given as “failed to produce any inhibition”.

For the molecule `Nc1nc2ccccc2[nH]1` [ABI, 2-aminobenzimidazole, reference compound], the “extent and kinetics of proton current inhibition compared with 2GBI” value on Hv1 WT [1] (50 μM, same conditions as 2GBI) is recorded as “inhibited the proton current to a smaller extent but with similar kinetics”.

Broadly, the Hill coefficient is the slope factor of the fitted curve. As to `Cc1[nH]c(N)nc1/C=C/C(=O)c1cc(F)cc(F)c1` [HIFEN, (2E)-3-(2-amino-5-methyl-1H-imidazol-4-yl)-1-(3,5-difluorophenyl)prop-2-en-1-one], the Hill coefficient in the experiment with Hv1 is recorded as 1.50 ± 0.11. In addition, at Hv1 WT [1] (50 μM), the “inhibition kinetics” value is “with fast and slow components”.

The values above are taken from paper PMC8263925 (The Journal of General Physiology, 2021).
